According to ChEMBL document CHEMBL4689842, “EUbOPEN Chemogenomics Library wave 1” (2021):
Where “and” joins values, the source holds several entries; their conditions need not be identical. Identical values can stand only once.

Test system: U2OS
Assay: Multiplex assay against U2OS
Type: toxicity, cell-based
Settings: human
In short: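 Four dyes were applied at seeding to live cells: Hoechst33342, BioTracker Green Microtubule Cytoskeleton Dye, MitoTracker Red and Annexin V Alexa Fluor 680. Imaging after compound addition used a CQ1 microscope at 37°C and 5% CO2. CellPathfinder machine-learning gating then sorted cells into Hoechst high-intensity objects or normal cells, normal cells into healthy, pyknosed or fragmented nuclei, and pyknosed cells into mitotic or apoptotic, with tubulin, mitochondrial-mass and membrane-permeability phenotypes given as per cents of healthy-nucleus cells.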

[1] = 12 h, 1 µM, compound concentration 1 uM, replicate 1
[2] = 12 h, 1 µM, compound concentration 1 uM, replicate 2
[3] = 12 h, 10 µM, compound concentration 10 uM, replicate 1
[4] = 12 h, 10 µM, compound concentration 10 uM, replicate 2
[5] = 24 h, 1 µM, compound concentration 1 uM, replicate 1
[6] = 24 h, 1 µM, compound concentration 1 uM, replicate 2
[7] = 24 h, 10 µM, compound concentration 10 uM, replicate 1
[8] = 24 h, 10 µM, compound concentration 10 uM, replicate 2
[9] = 48 h, 1 µM, compound concentration 1 uM, replicate 1
[10] = 48 h, 1 µM, compound concentration 1 uM, replicate 2
[11] = 48 h, 10 µM, compound concentration 10 uM, replicate 1
[12] = 48 h, 10 µM, compound concentration 10 uM, replicate 2

C=CC(=O)Nc1cccc(C(=O)Nc2ccc(Nc3cc(-c4[nH]c(SC)nc4C)ccn3)cc2)c1
Population Apoptotic (%) [1]: 52%
Population Fragmented Nuclei (%) [1]: 9%
Population Healthy Nuclei (%) [1]: 78%
Population Hoechst High Intensity Objects (%) [1]: 8%
Population Membrane Permeable-Phenotype (%) [1]: 4%
Population Mitochondria Different-Phenotype (%) [1]: 8%
Population Mitotic Cells (%) [1]: 47%
Population Normal (%) [1]: 91%
Population Pyknosed Nuclei (%) [1]: 12%
Population Tubulin-Different-Phenotype (%) [1]: 11%
Total Cell Count [1]: 259
Population Apoptotic (%) [2]: 0%
Population Fragmented Nuclei (%) [2]: 2%
Population Healthy Nuclei (%) [2]: 94%
Population Hoechst High Intensity Objects (%) [2]: 14%
Population Membrane Permeable-Phenotype (%) [2]: 0%
Population Mitochondria Different-Phenotype (%) [2]: 7%
Population Mitotic Cells (%) [2]: 100%
Population Normal (%) [2]: 85%
Population Pyknosed Nuclei (%) [2]: 2%
Population Tubulin-Different-Phenotype (%) [2]: 23%
Total Cell Count [2]: 112
Population Fragmented Nuclei (%) [3]: 7%
Population Healthy Nuclei (%) [3]: 77%
Population Hoechst High Intensity Objects (%) [3]: 6%
Population Membrane Permeable-Phenotype (%) [3]: 3%
Population Mitochondria Different-Phenotype (%) [3]: 8%
Population Mitotic Cells (%) [3]: 59%
Population Normal (%) [3]: 93%
Population Pyknosed Nuclei (%) [3]: 14%
Population Tubulin-Different-Phenotype (%) [3]: 9%
Total Cell Count [3]: 171
Population Apoptotic (%) [4]: 40%
Population Fragmented Nuclei (%) [4]: 6%
Population Healthy Nuclei (%) [4]: 83%
Population Hoechst High Intensity Objects (%) [4]: 18%
Population Membrane Permeable-Phenotype (%) [4]: 7%
Population Mitochondria Different-Phenotype (%) [4]: 12%
Population Mitotic Cells (%) [4]: 60%
Population Normal (%) [4]: 81%
Population Pyknosed Nuclei (%) [4]: 10%
Population Tubulin-Different-Phenotype (%) [4]: 12%
Total Cell Count [4]: 78
Population Apoptotic (%) [5]: 40%
Population Fragmented Nuclei (%) [5]: 13%
Population Healthy Nuclei (%) [5]: 76%
Population Hoechst High Intensity Objects (%) [5]: 4%
Population Membrane Permeable-Phenotype (%) [5]: 5%
Population Mitochondria Different-Phenotype (%) [5]: 5%
Population Mitotic Cells (%) [5]: 60%
Population Normal (%) [5]: 95%
Population Pyknosed Nuclei (%) [5]: 10%
Population Tubulin-Different-Phenotype (%) [5]: 18%
Total Cell Count [5]: 278
Population Apoptotic (%) [6]: 37%
Population Fragmented Nuclei (%) [6]: 3%
Population Healthy Nuclei (%) [6]: 87%
Population Membrane Permeable-Phenotype (%) [6]: 2%
Population Mitochondria Different-Phenotype (%) [6]: 10%
Population Mitotic Cells (%) [6]: 62%
Population Pyknosed Nuclei (%) [6]: 8%
Population Tubulin-Different-Phenotype (%) [6]: 25%
Total Cell Count [6]: 122
Population Apoptotic (%) [7]: 52%
Population Fragmented Nuclei (%) [7]: 7%
Population Healthy Nuclei (%) [7]: 83%
Population Hoechst High Intensity Objects (%) [7]: 5%
Population Membrane Permeable-Phenotype (%) [7]: 5%
Population Mitochondria Different-Phenotype (%) [7]: 6%
Population Mitotic Cells (%) [7]: 47%
Population Normal (%) [7]: 94%
Population Pyknosed Nuclei (%) [7]: 8%
Population Tubulin-Different-Phenotype (%) [7]: 6%
Total Cell Count [7]: 208
Population Apoptotic (%) [8]: 40%
Population Fragmented Nuclei (%) [8]: 5%
Population Healthy Nuclei (%) [8]: 85%
Population Hoechst High Intensity Objects (%) [8]: 11%
Population Membrane Permeable-Phenotype (%) [8]: 8%
Population Mitochondria Different-Phenotype (%) [8]: 14%
Population Mitotic Cells (%) [8]: 60%
Population Normal (%) [8]: 88%
Population Pyknosed Nuclei (%) [8]: 9%
Population Tubulin-Different-Phenotype (%) [8]: 12%
Total Cell Count [8]: 95
Population Apoptotic (%) [9]: 37%
Population Fragmented Nuclei (%) [9]: 5%
Population Healthy Nuclei (%) [9]: 86%
Population Hoechst High Intensity Objects (%) [9]: 3%
Population Membrane Permeable-Phenotype (%) [9]: 4%
Population Mitochondria Different-Phenotype (%) [9]: 10%
Population Mitotic Cells (%) [9]: 62%
Population Normal (%) [9]: 96%
Population Pyknosed Nuclei (%) [9]: 7%
Population Tubulin-Different-Phenotype (%) [9]: 17%
Total Cell Count [9]: 291
Population Apoptotic (%) [10]: 18%
Population Fragmented Nuclei (%) [10]: 6%
Population Healthy Nuclei (%) [10]: 85%
Population Hoechst High Intensity Objects (%) [10]: 4%
Population Membrane Permeable-Phenotype (%) [10]: 6%
Population Mitochondria Different-Phenotype (%) [10]: 13%
Population Mitotic Cells (%) [10]: 81%
Population Normal (%) [10]: 95%
Population Pyknosed Nuclei (%) [10]: 8%
Population Tubulin-Different-Phenotype (%) [10]: 28%
Total Cell Count [10]: 117
Population Apoptotic (%) [11]: 31%
Population Fragmented Nuclei (%) [11]: 7%
Population Healthy Nuclei (%) [11]: 84%
Population Hoechst High Intensity Objects (%) [11]: 3%
Population Membrane Permeable-Phenotype (%) [11]: 2%
Population Mitochondria Different-Phenotype (%) [11]: 9%
Population Mitotic Cells (%) [11]: 68%
Population Normal (%) [11]: 96%
Population Pyknosed Nuclei (%) [11]: 8%
Total Cell Count [11]: 316
Population Apoptotic (%) [12]: 11%
Population Fragmented Nuclei (%) [12]: 9%
Population Healthy Nuclei (%) [12]: 80%
Population Hoechst High Intensity Objects (%) [12]: 9%
Population Membrane Permeable-Phenotype (%) [12]: 4%
Population Mitochondria Different-Phenotype (%) [12]: 17%
Population Mitotic Cells (%) [12]: 88%
Population Normal (%) [12]: 90%
Population Pyknosed Nuclei (%) [12]: 10%
Population Tubulin-Different-Phenotype (%) [12]: 10%
Total Cell Count [12]: 133

COc1ccc(Oc2cc(NCCC(F)(F)F)c3ncc(-c4ccc(C(=O)NC5CC5)c(C)c4)n3n2)c(F)c1F [BAY-1217389]
Population Apoptotic (%) [3]: 40% and 58%
Population Fragmented Nuclei (%) [3]: 9% and 11%
Population Healthy Nuclei (%) [3]: 83% and 73%
Population Hoechst High Intensity Objects (%) [3]: 4%
Population Membrane Permeable-Phenotype (%) [3]: 66% and 23%
Population Mitotic Cells (%) [3]: 60% and 41%
Population Normal (%) [3]: 95%
Population Pyknosed Nuclei (%) [3]: 7% and 15%
Population Tubulin-Different-Phenotype (%) [3]: 97% and 100%
Total Cell Count [3]: 148 and 164
Population Apoptotic (%) [4]: 60% and 55%
Population Fragmented Nuclei (%) [4]: 19%
Population Healthy Nuclei (%) [4]: 85% and 59%
Population Hoechst High Intensity Objects (%) [4]: 17% and 11%
Population Membrane Permeable-Phenotype (%) [4]: 53% and 63%
Population Mitotic Cells (%) [4]: 40% and 45%
Population Normal (%) [4]: 82% and 88%
Population Tubulin-Different-Phenotype (%) [4]: 88%
Total Cell Count [4]: 114 and 108
Population Apoptotic (%) [7]: 52% and 69%
Population Fragmented Nuclei (%) [7]: 10% and 14%
Population Healthy Nuclei (%) [7]: 77% and 65%
Population Hoechst High Intensity Objects (%) [7]: 5% and 2%
Population Membrane Permeable-Phenotype (%) [7]: 38% and 41%
Population Mitochondria Different-Phenotype (%) [7]: 44% and 83%
Population Mitotic Cells (%) [7]: 47% and 30%
Population Normal (%) [7]: 94% and 97%
Population Pyknosed Nuclei (%) [7]: 11% and 20%
Population Tubulin-Different-Phenotype (%) [7]: 92% and 99%
Total Cell Count [7]: 154 and 167
Population Apoptotic (%) [8]: 50% and 60%
Population Fragmented Nuclei (%) [8]: 13%
Population Healthy Nuclei (%) [8]: 75% and 54%
Population Hoechst High Intensity Objects (%) [8]: 10% and 13%
Population Membrane Permeable-Phenotype (%) [8]: 39% and 78%
Population Mitochondria Different-Phenotype (%) [8]: 59% and 95%
Population Mitotic Cells (%) [8]: 50% and 39%
Population Normal (%) [8]: 89% and 86%
Population Pyknosed Nuclei (%) [8]: 14% and 32%
Population Tubulin-Different-Phenotype (%) [8]: 87% and 100%
Total Cell Count [8]: 110 and 101
